Tests used:
[1] = Antiviral activity against HIV2 ROD infected in human MT4 cells assessed as protection against virus-induced cytopathic effect after 5 days MTT assay; format: functional, cell-based, Human immunodeficiency virus type 2 (ISOLATE ROD); conditions: Human immunodeficiency virus 2, MT4, 120 h
In short: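 HIV-1 strain IIIB and HIV-2 strain ROD in MT-4 cells, MTT-based. Test compounds in serial five-fold dilutions, in triplicate wells run alongside mock-infected cells, with untreated infected and mock controls. MT-4 cells resuspended at 6 × 10^5 cells/mL. Absorbance read at 540 and 690 nm, median OD of three wells. EC50 is the 50% effective concentration.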

[2] = Selectivity index, ratio of CC50 for human MT4 cells to EC50 for HIV2 ROD; format: toxicity, cell-based; conditions: read-out: Ratio CC50/EC50
In short: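 HIV-1 IIIB and HIV-2 ROD tested in MT-4 cells by MTT. Serial fivefold dilutions of compound added to triplicate mock- and virus-infected wells. MT-4 cells at 6 × 10^5 cells/mL. Absorbance read at 540/690 nm; median OD of three wells used. CC50 is the concentration reducing mock-infected OD540 by 50%. […]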

[3] = Cytotoxicity against human HL-60(TB) cells assessed as cell growth at 10^-5 M after 48 hrs by SRB assay relative to control; format: functional; conditions: HL-60, 48 h, read-out: Activity
In short: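 NCI-60 one-dose primary screen run by the US NCI under its protocol. Single concentration of 10 µM across the 60-line human tumour panel, which includes HL-60(TB). Read-out is growth percent for each cell line. Lines reduced to about 32% growth or less are taken forward to full-panel testing over a 5-log dose range.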

[4] = Cytotoxicity against human K562 cells assessed as cell growth at 10^-5 M after 48 hrs by SRB assay relative to control; format: functional; conditions: K562, 48 h, read-out: Activity
In short: (§1)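 NCI single-dose primary screen run under the US NCI protocol. Compounds tested at 10 µM across the 60-cell-line panel, with growth percent reported for each line.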

[5] = Cytotoxicity against human SR cells assessed as cell growth at 10^-5 M after 48 hrs by SRB assay relative to control; format: functional; conditions: read-out: Activity
In short: (§2)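 Single-dose NCI 60-cell-line screen run under the US NCI protocol. Compounds tested at 10 µM. Read-out is growth percent for each cell line.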

[6] = Cytotoxicity against human NCI-H23 cells assessed as cell growth at 10^-5 M after 48 hrs by SRB assay relative to control; format: functional; conditions: NCI-H23, 48 h, read-out: Activity; in short: as §1
[7] = Cytotoxicity against human HCC2998 cells assessed as cell growth at 10^-5 M after 48 hrs by SRB assay relative to control; format: functional; conditions: HCC 2998, 48 h, read-out: Activity; in short: as §1
[8] = Cytotoxicity against human HCT116 cells assessed as cell growth at 10^-5 M after 48 hrs by SRB assay relative to control; format: functional; conditions: HCT-116, 48 h, read-out: Activity; in short: as §1
[9] = Cytotoxicity against human HCT15 cells assessed as cell growth at 10^-5 M after 48 hrs by SRB assay relative to control; format: functional; conditions: HCT-15, 48 h, read-out: Activity; in short: as §1
[10] = Cytotoxicity against human HT-29 cells assessed as cell growth at 10^-5 M after 48 hrs by SRB assay relative to control; format: functional; conditions: HT-29, 48 h, read-out: Activity; in short: as §1
[11] = Cytotoxicity against human SF295 cells assessed as cell growth at 10^-5 M after 48 hrs by SRB assay relative to control; format: functional; conditions: SF-295, 48 h, read-out: Activity; in short: as §1
[12] = Cytotoxicity against human SF539 cells assessed as cell growth at 10^-5 M after 48 hrs by SRB assay relative to control; format: functional; conditions: SF-539, 48 h, read-out: Activity; in short: as §2
[13] = Cytotoxicity against human SNB19 cells assessed as cell growth at 10^-5 M after 48 hrs by SRB assay relative to control; format: functional; conditions: SNB-19, 48 h, read-out: Activity; in short: as §2
[14] = Cytotoxicity against human U251 cells assessed as cell growth at 10^-5 M after 48 hrs by SRB assay relative to control; format: functional; conditions: U-251, 48 h, read-out: Activity; in short: as §2
[15] = Cytotoxicity against human LOXIMVI cells assessed as cell growth at 10^-5 M after 48 hrs by SRB assay relative to control; format: functional; conditions: LOX IMVI, read-out: Activity; in short: as §1
[16] = Cytotoxicity against human M14 cells assessed as cell growth at 10^-5 M after 48 hrs by SRB assay relative to control; format: functional; conditions: M14, 48 h, read-out: Activity; in short: as §1
[17] = Cytotoxicity against human MDA-MB-435 cells assessed as cell growth at 10^-5 M after 48 hrs by SRB assay relative to control; format: functional; conditions: MDA-MB-435, 48 h, read-out: Activity; in short: as §1
[18] = Cytotoxicity against human SK-MEL-2 cells assessed as cell growth at 10^-5 M after 48 hrs by SRB assay relative to control; format: functional; conditions: SK-MEL-2, 48 h, read-out: Activity; in short: as §2
[19] = Cytotoxicity against human IGROV1 cells assessed as cell growth at 10^-5 M after 48 hrs by SRB assay relative to control; format: functional; conditions: IGROV-1, 48 h, read-out: Activity; in short: as §1
[20] = Cytotoxicity against human OVCAR3 cells assessed as cell growth at 10^-5 M after 48 hrs by SRB assay relative to control; format: functional; conditions: OVCAR-3, 48 h, read-out: Activity; in short: as §1
[21] = Cytotoxicity against human 786-0 cells assessed as cell growth at 10^-5 M after 48 hrs by SRB assay relative to control; format: functional; conditions: 786-0, 48 h, read-out: Activity; in short: as §1
[22] = Cytotoxicity against human A498 cells assessed as cell growth at 10^-5 M after 48 hrs by SRB assay relative to control; format: functional; conditions: A498, 48 h, read-out: Activity; in short: as §1
[23] = Cytotoxicity against human ACHN cells assessed as cell growth at 10^-5 M after 48 hrs by SRB assay relative to control; format: functional; conditions: read-out: Activity; in short: as §1
[24] = Cytotoxicity against human Caki1 cells assessed as cell growth at 10^-5 M after 48 hrs by SRB assay relative to control; format: functional; conditions: CAKI-1, 48 h, read-out: Activity; in short: as §1
[25] = Cytotoxicity against human SN12C cells assessed as cell growth at 10^-5 M after 48 hrs by SRB assay relative to control; format: functional; conditions: read-out: Activity; in short: as §2
[26] = Cytotoxicity against human PC3 cells assessed as cell growth at 10^-5 M after 48 hrs by SRB assay relative to control; format: functional; conditions: PC-3, 48 h, read-out: Activity; in short: as §1
[27] = Cytotoxicity against human DU145 cells assessed as cell growth at 10^-5 M after 48 hrs by SRB assay relative to control; format: functional; conditions: DU-145, 48 h, read-out: Activity; in short: as §1
[28] = Cytotoxicity against human Hs 578T cells assessed as cell growth at 10^-5 M after 48 hrs by SRB assay relative to control; format: functional; conditions: read-out: Activity; in short: as §1
[29] = Cytotoxicity against human BT549 cells assessed as cell growth at 10^-5 M after 48 hrs by SRB assay relative to control; format: functional; conditions: BT-549, 48 h, read-out: Activity; in short: as §1
[30] = Cytotoxicity against human T47D cells assessed as cell growth at 10^-5 M after 48 hrs by SRB assay relative to control; format: functional; conditions: read-out: Activity; in short: as §2
[31] = Cytotoxicity against human MDA-MB-468 cells assessed as cell growth at 10^-5 M after 48 hrs by SRB assay relative to control; format: functional; conditions: MDA-MB-468, 48 h, read-out: Activity; in short: as §1

Compound | EC50 [1] [µg/mL] | selectivity ratio [2] | growth at 10 µM [3] [%] | growth at 10 µM [4] [%] | growth at 10 µM [5] [%] | growth at 10 µM [6] [%] | growth at 10 µM [7] [%] | growth at 10 µM [8] [%] | growth at 10 µM [9] [%] | growth at 10 µM [10] [%] | growth at 10 µM [11] [%] | growth at 10 µM [12] [%] | growth at 10 µM [13] [%] | growth at 10 µM [14] [%] | growth at 10 µM [15] [%] | growth at 10 µM [16] [%] | growth at 10 µM [17] [%] | growth at 10 µM [18] [%] | growth at 10 µM [19] [%] | growth at 10 µM [20] [%] | other results
CC(=O)Nc1ccc(OCc2nnc(SCC(=O)Nc3ccc(Br)cc3)n2Cc2ccccc2)cc1 | > 3.99 | ≤ 1 | 63.8 | 28.9 | 97.7 | 75.2 | 85.6 | 53.2 | 60.4 | 93.9 | 80.2 | 92.8 | 92.3 | 88.5 | 33.4 | 43.5 | 66 | 72.2 | 83.2 | 102 | growth at 10 µM [21]: 91.1%; growth at 10 µM [22]: 82.1%; growth at 10 µM [23]: 58.6%; growth at 10 µM [24]: 72.5%; growth at 10 µM [25]: 85.7%; growth at 10 µM [26]: 54.2%; growth at 10 µM [27]: 72.6%; growth at 10 µM [28]: 97.9%; growth at 10 µM [29]: 72.4%; growth at 10 µM [30]: 69.6%; growth at 10 µM [31]: 77.8%
Cc1ccc(C(C)C)c(OCc2nnc(SCC(=O)Nc3ccc(S(N)(=O)=O)cc3)n2Cc2ccccc2)c1 | > 13 | < 1 | 68.2 | 78.4 | 65.1 | 63.8 | 73.8 | 66.1 | 64.2 | 72.4 | 70.7 | 89.5 | 88.4 | 64.6 | 68.2 | 87.3 | 76.2 | 80.9 | 90.1 | 74.7 | growth at 10 µM [21]: 92.3%; growth at 10 µM [22]: 74.7%; growth at 10 µM [23]: 76%; growth at 10 µM [24]: 81.1%; growth at 10 µM [25]: 81.6%; growth at 10 µM [26]: 31.1%; growth at 10 µM [27]: 82.3%; growth at 10 µM [28]: 86.2%; growth at 10 µM [29]: 65.8%; growth at 10 µM [30]: 33.3%; growth at 10 µM [31]: 70.5%
Cc1ccc(C(C)C)c(OCc2nnc(SCC(=O)Nc3ccc(Cl)cc3)n2Cc2ccccc2)c1 | > 65.9 | < 1 | 83.9 | 97.5 | -6.63 | 80.6 | 89.7 | 52.9 | 76.7 | 70 | 88.1 | 85.4 | 80.3 | 40.9 | 64.4 | 99 | 103 | 108 | 69.4 | 63.9 | growth at 10 µM [21]: 38.9%; growth at 10 µM [22]: 78%; growth at 10 µM [23]: 41.6%; growth at 10 µM [24]: 93.9%; growth at 10 µM [25]: 56.5%; growth at 10 µM [26]: 71.9%; growth at 10 µM [27]: 90.5%; growth at 10 µM [28]: 75.5%; growth at 10 µM [29]: 97.4%; growth at 10 µM [30]: 78.6%; growth at 10 µM [31]: 72.3%

Source: ChEMBL document CHEMBL3861959, “Synthesis and antiproliferative evaluation of novel 2-(4H-1,2,4-triazole-3-ylthio)acetamide derivatives as inducers of apoptosis in cancer cells” (Eur J Med Chem, 2016)
